Compound activity (PubChem BioAssay)
Sampled rows, rich in hits. Any-hit rate of the full collection: about 3.1%.
KCNQ1 pot = potentiators or activators of human KCNQ1 potassium channel. AID 2648. P51787. CHO-K1 KCNQ1, thallium flux FluxOR fluorescence; stronger effect = higher value. B-score at 10 µM. hit rate 0.35% among 310,000;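 active = fluorescence ratio B-score, a plate-corrected score, at least three library SD, with initial intensity B-score within 5 SD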
Target sequence (P51787 whole entry, looked up): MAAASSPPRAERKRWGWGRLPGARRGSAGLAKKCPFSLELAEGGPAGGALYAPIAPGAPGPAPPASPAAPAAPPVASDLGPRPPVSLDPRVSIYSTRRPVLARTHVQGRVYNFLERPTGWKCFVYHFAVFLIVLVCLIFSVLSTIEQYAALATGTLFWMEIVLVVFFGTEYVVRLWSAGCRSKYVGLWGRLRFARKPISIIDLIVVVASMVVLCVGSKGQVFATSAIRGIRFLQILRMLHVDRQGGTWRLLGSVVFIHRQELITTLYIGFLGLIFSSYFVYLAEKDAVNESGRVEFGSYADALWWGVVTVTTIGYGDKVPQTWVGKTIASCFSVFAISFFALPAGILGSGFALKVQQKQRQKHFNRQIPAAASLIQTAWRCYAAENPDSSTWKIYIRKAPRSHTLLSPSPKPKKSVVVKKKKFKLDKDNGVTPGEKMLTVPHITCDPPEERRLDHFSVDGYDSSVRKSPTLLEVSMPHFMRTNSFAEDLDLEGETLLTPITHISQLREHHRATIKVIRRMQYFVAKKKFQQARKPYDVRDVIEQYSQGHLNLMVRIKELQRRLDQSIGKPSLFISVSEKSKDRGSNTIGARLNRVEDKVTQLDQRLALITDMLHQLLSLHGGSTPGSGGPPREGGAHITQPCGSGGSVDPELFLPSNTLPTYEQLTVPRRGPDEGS
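Schedule – 37 °C overnight plating, 90-min dark dye load, 20-min compound pretreatment · System – stable KCNQ1 CHO-K1 line · Probe or stimulus – thallium- and potassium-containing depolarizing buffer · Measured by – kinetic FluxOR fluorescence, 10 s baseline plus 110 s post-stimulus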
hERG rescue = hERG (human) protection from proarrhythmic block; Q12809; CHO-hERG, FluxOR thallium flux, dofetilide IC70 present; activation (rescue from dofetilide block), less the hit threshold, % at 10 µM; hit rate 0.51% among 310,000; AID 1511;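 active = activation above the mean of controls blocked by dofetilide plus 5 SD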;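 note: thallium influx through hERG after potassium depolarization seen as dye fluorescence rise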
KCNK3 inh = human KCNK3 channel inhibition, primary screen; O14649; CHO-KCNK3 thallium flux, FluxOR fluorescence; stronger effect = lower value; B-score at 10 µM; hit rate 0.84% among 340,000; AID 602410;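 active = B-score under library mean minus 4 SD, starting fluorescence ratio at most library mean plus 5 SD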;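 note: more negative B-score means stronger inhibition of thallium flux through KCNK3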
KCNQ1 block = human KCNQ1 channel inhibition; hit rate 1.3% among 310,000; B-score at 10 µM; CHO-K1 KCNQ1, FluxOR thallium flux fluorescence; stronger effect = higher value;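 active = compounds whose thallium flux B-score, printed positive for inhibition, exceeds three library SD while starting fluorescence stays within three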;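 note: channel opened by potassium depolarization with thallium stimulus after 20 min compound exposure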
KCNK9 inh = human KCNK9 channel inhibition; Q9NPC2; AID 488922; HEK293 KCNK9, FluxOR thallium flux fluorescence; stronger effect = lower value; B-score at 10 µM; hit rate 1.2% among 310,000;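 active = ratio B-score over 3 SD below the library mean, with starting fluorescence within 5 SD of its mean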;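 note: negative B-score means less thallium flux so channel inhibition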
KCNK3 confirm = confirmation of human KCNK3 two-pore domain potassium channel inhibitors | ratio percent of control, % at 10 µM | CHO-KCNK3 thallium flux, FluxOR fluorescence; 0% buffer, 100% carvedilol maximal block | hit rate 99% among 2,400 | shares compounds with KCNK3 inh;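 active = ratio percent of control, averaged over triplicates, above buffer control mean plus 5 SD, cut at about 64% in these data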;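 note: ratio is the fluorescence rise from min to max over baseline after thallium stimulus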
KCNK3 uninduced = KCNK3 inhibitor counter-screen hit in non-induced cells; shares compounds with KCNK3 inh; non-induced KCNK3 parental cells, FluxOR thallium flux; stronger effect = lower value; thallium flux ratio (lower = more inhibition) at 10 µM; hit rate 40% among 2,400;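 active = thallium flux ratio, averaged over three wells, more than 5 SD below the buffer control mean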;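 note: host cells are CHO cells without KCNK3 induction; ratio is peak minus trough fluorescence over baseline then normalized to buffer controls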
Numbers without * were called inactive; i = inactive; nt = no result shown.

SMILES	KCNQ1 pot	hERG rescue	KCNK3 inh	KCNQ1 block	KCNK9 inh	KCNK3 confirm	KCNK3 uninduced
COc1cccc(NCc2cc(=O)oc3cc(C)c(C(C)C)cc23)c1	i	-8	i	i	i	nt	nt
O=C(OCc1nnc(-c2ccccc2)o1)c1ccccc1	i	-9	i	i	i	nt	nt
c1ccc2c(c1)CNc1ccccc1-2	nt	nt	i	nt	nt	nt	nt
CCCSc1nc(NCc2ccco2)c2c3c(sc2n1)COC(C)(C)C3	i	-11	-9.6*	6*	i	108*	i
CNS(=O)(=O)c1cc(NC(=O)c2cncn2-c2ccccc2)ccc1C	i	-13	i	i	i	nt	nt
CC1(c2nnc(-c3ccc(F)cc3)o2)CC(c2c(Cl)cccc2Cl)=NO1 (centres undefined)	i	-7	i	i	i	nt	nt
CCCS(=O)(=O)Nc1ccc(N2CCCCC2)c(S(=O)(=O)Nc2ccccc2OC)c1	nt	nt	i	nt	nt	nt	nt
c1ccc(CNc2nc(-c3cccs3)nc3ccccc23)nc1	i	-21	i	i	i	nt	nt
O=c1[nH]c(C2CC2)nc2sc3c(c12)CCCC3	i	-6	i	i	i	nt	nt
O=C(c1ccccc1)c1ccccc1N/C=C/c1nnnn1-c1ccccc1	i	-15	i	i	i	nt	nt
COCc1cc(CN(C)C(=O)C2CCC(=O)N(Cc3cccc(OC)c3)C2)[nH]n1 (centres undefined)	i	-4	i	i	i	nt	nt
COc1ccc(C(=O)NC2CC2)cc1OC1CCN(Cc2ccc(F)cc2Cl)CC1	i	-11	i	i	i	nt	nt
CCOC(=O)c1c(NC(=O)CN2CCN(C(=O)c3ccco3)CC2)sc(C)c1C	i	-2	i	i	i	nt	nt
Cc1ccc(Br)cc1S(=O)(=O)N1CCN(c2ccccc2)CC1	i	-10	-11*	i	i	102*	0.15*
O=C(O)CSc1ccc2ccccc2n1	i	-1	i	i	i	nt	nt
O=C(CSc1ncnc2c1cnn2CCc1ccccc1)Nc1cccc(C(F)(F)F)c1	i	-6	-8.9*	i	i	129*	0.11*
CCOC(=O)N1CCC(N2Cc3cccc(C(=O)Nc4ccc(CC)cc4)c3C2=O)CC1	i	-26	i	i	i	nt	nt
CC1=C([N+](=O)[O-])C(c2ccc(Cl)cc2)NC(=O)N1 (centres undefined)	i	-10	i	i	i	nt	nt
COc1ccc(CN(C(=O)c2snc(C(N)=O)c2N)C(C(=O)NC2CCCC2)c2ccco2)cc1 (centres undefined)	i	-10	i	i	i	nt	nt
O=C(Oc1ccccc1)n1c(=S)oc2ccccc21	i	0	i	i	i	nt	nt
CCOC(=O)/C(=C\c1ccc(N2CCC(c3ccccc3)=N2)cc1)C(C)=O	nt	nt	-12*	nt	nt	0	i
Cn1c(SCc2ccccc2)nc2ccsc2c1=O	i	-11	-9.8*	i	i	104*	i
CCOc1ccc(NC(=O)COC(=O)CNC(=O)c2ccc(-c3ccccc3)cc2)cc1	nt	nt	i	nt	nt	nt	nt
O=C(/C=C/c1ccccc1)c1ccc2c(c1)OCO2	i	-7	i	i	i	nt	nt
CCN(CC)S(=O)(=O)c1cccc(NC(=O)CN2C(=O)NC3(CCC(C)CC3)C2=O)c1 (centres undefined)	nt	nt	i	nt	nt	nt	nt
SMILES	KCNQ1 pot	hERG rescue	KCNK3 inh	KCNQ1 block	KCNK9 inh	KCNK3 confirm	KCNK3 uninduced
COc1ccc(CNS(=O)(=O)c2c(C(=O)N3CCCCCC3)c(C)n(C)c2C)cc1	i	-3	i	i	i	nt	nt
CNc1c(NS(=O)(=O)c2ccc(C3CCCCC3)cc2)c(=O)oc2ccccc12	i	-8	-9.4*	i	i	87*	i
Cc1noc(C)c1COC(=O)C1CCN(S(=O)(=O)c2c(Cl)cccc2Cl)CC1	i	-11	-9*	i	i	114*	i
CN(CC(=O)Nc1cccc(F)c1)CC(=O)Nc1ccccc1Oc1ccccc1	i	-13	-9*	i	i	105*	i
COc1cccc(NC(=O)CN(C)C(=O)/C=C/c2cn(-c3ccccc3)nc2-c2ccc(C)cc2)c1	i	-28	-8.7*	10*	i	92*	i
CCOC(=O)c1sc2nc(CC(=O)OC)nc(N(C)CCc3ccccn3)c2c1C	i	-10	-10*	i	i	109*	i
O=C(OCCNc1nc(-c2ccccc2)nc2ccccc12)c1ccncc1	i	-8	i	i	-7.3*	124*	0.16*
CN(c1ccccc1)S(=O)(=O)c1cccc(NC(=O)c2cc(=O)c3ccccc3o2)c1	i	-8	-10*	i	i	137*	i
CC(Oc1ccccc1)C(=O)Nc1cccc(-c2nc3ccccc3[nH]2)c1 (centres undefined)	i	-23	-11*	i	-7.4*	100*	0.14*
O=C(Cn1nc(-c2ccccc2)nc1-c1ccccc1)OC1CCCCC1	i	-10	-10*	i	i	104*	i
Clc1ccccc1OCc1nc(-c2ccc(Br)o2)no1	i	-11	-10*	i	i	112*	i
Cc1[nH]c2ccccc2c1SCCNC(=O)c1ccc(Br)o1	i	-18	-9*	i	i	97*	i
CCN(CC)CCNC(=O)c1ccc(NC(=O)c2cn(-c3ccc(F)cc3)nc2-c2cccc(OC)c2)cc1	i	-17	-9*	11*	i	111*	0.15*
COC(=O)CSc1nnc2n(C3CCCCC3)c(=O)c3c4c(sc3n12)CCCC4	i	-10	-9.5*	i	i	96*	0.15*
COc1ccc(Cl)cc1NC(=O)CN(C)CC(=O)Nc1ccccc1-c1ccccc1	i	0	-9.7*	i	i	99*	i
CCc1nc(SCC(=O)c2ccccc2)c2ccccc2n1	i	-7	-9.4*	i	i	88*	i
